Laboratory results as given in PMC4824005 (Nature structural & molecular biology, 2015).
Values belong to the molecule of their own block, whether it stands above or below them. Non-standard residues stand in square brackets, D forms with d. No end group written: not given here. *: point of attachment. Biotin = O=C1N[C@H]2[C@H](CS[C@H]2CCCCC(=O)*)N1; pY = N[C@@H](Cc1ccc(OP(=O)(O)O)cc1)C(=O)O; AHA = not defined here

Assays:
[1] = test system: Shc1 phosphorylated at Tyr239 and Tyr240 in MCF10A cells; assay: Immunoblot of dual Shc1 phosphorylation in MCF10A cells; type: cell-based; conditions: dasatinib 250 or 500nM pretreatment 1 hour, then 1ng/mL EGF 3 min
In short: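 MCF10A cells (STR-authenticated, mycoplasma-free) were kept in HuMEC medium and held 16 h in growth-factor-free medium before pretreatment with test compound and EGF stimulation. Cells were lysed in RIPA buffer containing protease and phosphatase inhibitors. Lysates were separated by SDS-PAGE, transferred to nitrocellulose and immunoblotted with phospho-Shc and total Shc antibodies.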

Src = assay: HPLC and LC-MS/MS analysis of Src kinase reaction with Shc1 Y-Y peptide; type: biochemical; conditions: 5μM Src, 500μM Shc1 peptide, 1mM ATP
In short: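 Recombinant Src (5μM final) was reacted with 500μM unmodified Shc1 peptide and 1mM ATP. Timed aliquots were EDTA-quenched, then run on C18 reversed-phase HPLC (0–30% acetonitrile/0.1% TFA over 30 min, 1.0 ml/min, A220), with peaks assigned from standards. The peak was analysed by nanoflow LC/MS/MS on an Orbitrap with CID and database search (FDR <1.5%, manual check). Site occupancy was taken from spectral counts per pTyr site.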

EGFR [2] = molecular target: T1, EGFR (Homo sapiens, UniProt P00533); assay: EGFR steady-state kinetics with Shc1 peptides; type: biochemical; conditions: peptide primed at Tyr240 vs unmodified peptide
In short: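 Recombinant EGFR kinase domain (residues 696–1022) at 100nM was incubated with Shc1 Tyr239-region peptides carrying added C-terminal lysines (0–12mM) in 50mM Tris pH 7.5, 10mM MgCl₂, 10mM MnCl₂, 2mM DTT with 2μCi γ-³²P-ATP/reaction, 30 min at 30°. Reactions were spotted on P81 paper, washed with 75mM H₃PO₄ and scintillation-counted. Initial rates (<5% substrate consumed) were fitted to Michaelis–Menten by nonlinear least squares; three experiments, each in triplicate.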

EGFR [3] = molecular target: T1, EGFR; assay: HPLC and LC-MS/MS analysis of EGFR kinase reaction with Shc1 Y-Y peptide; type: biochemical; conditions: no pY-pY peptides detected in HPLC analysis of EGFR reaction (Fig. 2c)
Grb2 = conditions: doubly phosphorylated (Tyr239 and Tyr240) Shc1; cited from earlier work

Molecule: Cc1nc(Nc2ncc(C(=O)Nc3c(C)cccc3Cl)s2)cc(N2CCN(CCO)CC2)n1 [dasatinib, reference compound]
inhibition of EGF-induced dual phosphorylation of Shc1 [1]: almost completely abolished

Molecule: PDHQYYNDAKKK [Y-Y]
product of Src phosphorylation by HPLC (Src): mono-phosphorylated peptides were the predominant product

decrease of Km by priming phosphorylation (EGFR [2]): approximately 4 fold
Molecule: PDHQYpYNDAKKK [Y-pY]

Molecule: PDHQpYYNDAKKK [pY-Y]
further phosphorylation by EGFR (EGFR [3]): not a substrate for further phosphorylation by EGFR

Molecule: doubly phosphorylated Shc1: Shc1 doubly phosphorylated at Tyr239 and Tyr240, literature ref 31 ({Biotin-AHA}-DHQ[pY][pY]NDFPGKE; reading uncertain)
increase in affinity for Grb2 vs phosphorylation at Tyr239 alone (Grb2): 3 fold
